Legend:
[1] = target: T1, Prostaglandin G/H synthase 1 (Ovis aries, UniProt P05979); test: Inhibition of ovine COX1 by enzyme immuno assay
T1 sequence (P05979 whole entry): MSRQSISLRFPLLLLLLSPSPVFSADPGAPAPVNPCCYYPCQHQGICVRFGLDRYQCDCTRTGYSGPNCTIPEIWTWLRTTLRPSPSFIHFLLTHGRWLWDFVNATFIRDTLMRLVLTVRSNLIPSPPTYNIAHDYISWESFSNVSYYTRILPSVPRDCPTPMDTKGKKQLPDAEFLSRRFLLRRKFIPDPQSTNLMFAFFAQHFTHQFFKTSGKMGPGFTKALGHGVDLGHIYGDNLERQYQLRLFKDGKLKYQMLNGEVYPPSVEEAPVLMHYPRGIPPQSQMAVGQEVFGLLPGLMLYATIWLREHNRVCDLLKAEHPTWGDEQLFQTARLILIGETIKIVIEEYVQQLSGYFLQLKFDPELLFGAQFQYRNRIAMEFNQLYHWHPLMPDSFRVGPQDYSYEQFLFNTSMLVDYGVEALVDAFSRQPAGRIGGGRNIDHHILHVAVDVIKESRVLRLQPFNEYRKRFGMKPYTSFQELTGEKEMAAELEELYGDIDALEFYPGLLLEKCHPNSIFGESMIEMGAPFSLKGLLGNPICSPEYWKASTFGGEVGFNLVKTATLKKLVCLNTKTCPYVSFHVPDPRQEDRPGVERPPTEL
Outline: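 Hematin-reconstituted purified ovine COX-1 (six units) in 0.1 M Tris-HCl pH 8.0 with 5 mM EDTA and 2 mM phenol. Pre-incubated 1 h at room temperature with inhibitor in DMSO, then arachidonic acid added for 2 min at 37 °C. PGH2 was reduced with stannous chloride and PGF2α measured by EIA. Run in duplicate; IC50 is the mean of the duplicates.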

[2] = organism: Ovis aries; test: Selectivity ratio of IC50 for ovine COX1 to IC50 for ovine COX2
Outline: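 Purified hematin-reconstituted ovine COX-1 and COX-2 (six units each) in Tris–HCl 0.1 M pH 8.0, 5 mM EDTA, 2 mM phenol. Enzymes were preincubated 1 h at room temperature with inhibitor in DMSO, then given arachidonic acid for 2 min at 37 °C. PGF2α from SnCl2 reduction of PGH2 was read by EIA. IC50s are means of duplicates; ratio is COX-1 IC50/COX-2 IC50.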

[3] = target: T2, Polyunsaturated fatty acid 5-lipoxygenase (Homo sapiens) (UniProt P09917); test: Inhibition of LOX5 from human PBML cells at 10 uM by enzyme immuno assay; format: cell-based
T2 sequence (whole entry): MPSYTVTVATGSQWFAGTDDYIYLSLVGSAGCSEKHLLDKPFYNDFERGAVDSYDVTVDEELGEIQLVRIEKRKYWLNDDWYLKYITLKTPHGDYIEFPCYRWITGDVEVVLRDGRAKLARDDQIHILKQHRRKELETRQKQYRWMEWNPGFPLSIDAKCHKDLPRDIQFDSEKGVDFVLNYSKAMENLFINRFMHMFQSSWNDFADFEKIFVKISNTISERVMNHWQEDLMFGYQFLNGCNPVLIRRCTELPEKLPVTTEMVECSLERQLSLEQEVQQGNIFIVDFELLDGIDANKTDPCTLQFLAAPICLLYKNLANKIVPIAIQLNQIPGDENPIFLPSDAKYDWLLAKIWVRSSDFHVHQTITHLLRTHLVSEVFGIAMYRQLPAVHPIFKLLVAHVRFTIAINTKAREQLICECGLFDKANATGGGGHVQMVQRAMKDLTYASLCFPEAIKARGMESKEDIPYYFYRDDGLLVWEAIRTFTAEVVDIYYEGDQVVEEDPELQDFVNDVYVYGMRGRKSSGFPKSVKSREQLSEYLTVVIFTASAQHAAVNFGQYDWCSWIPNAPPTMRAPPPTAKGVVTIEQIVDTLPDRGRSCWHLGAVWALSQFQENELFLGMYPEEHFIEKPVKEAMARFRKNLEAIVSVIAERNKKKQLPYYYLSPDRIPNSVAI
Outline: (§1)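 Run by a contract lab. Enzyme sources: human PBML cells (LOX-5), human platelets (LOX-12), rabbit reticulocytes (LOX-15). Substrates: endogenous arachidonic acid (LOX-5), added arachidonic acid (LOX-12), linoleic acid (LOX-15). Inhibition read as LTB4 (LOX-5), 12-HETE (LOX-12) or 15-HETE (LOX-15), quantified by EIA and spectrophotometrically.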

[4] = target: T3, Polyunsaturated fatty acid lipoxygenase ALOX12 (Homo sapiens) (UniProt P18054); test: Inhibition of LOX12 from human platelets at 10 uM by enzyme immuno assay; outline: as §1
T3 sequence (whole entry): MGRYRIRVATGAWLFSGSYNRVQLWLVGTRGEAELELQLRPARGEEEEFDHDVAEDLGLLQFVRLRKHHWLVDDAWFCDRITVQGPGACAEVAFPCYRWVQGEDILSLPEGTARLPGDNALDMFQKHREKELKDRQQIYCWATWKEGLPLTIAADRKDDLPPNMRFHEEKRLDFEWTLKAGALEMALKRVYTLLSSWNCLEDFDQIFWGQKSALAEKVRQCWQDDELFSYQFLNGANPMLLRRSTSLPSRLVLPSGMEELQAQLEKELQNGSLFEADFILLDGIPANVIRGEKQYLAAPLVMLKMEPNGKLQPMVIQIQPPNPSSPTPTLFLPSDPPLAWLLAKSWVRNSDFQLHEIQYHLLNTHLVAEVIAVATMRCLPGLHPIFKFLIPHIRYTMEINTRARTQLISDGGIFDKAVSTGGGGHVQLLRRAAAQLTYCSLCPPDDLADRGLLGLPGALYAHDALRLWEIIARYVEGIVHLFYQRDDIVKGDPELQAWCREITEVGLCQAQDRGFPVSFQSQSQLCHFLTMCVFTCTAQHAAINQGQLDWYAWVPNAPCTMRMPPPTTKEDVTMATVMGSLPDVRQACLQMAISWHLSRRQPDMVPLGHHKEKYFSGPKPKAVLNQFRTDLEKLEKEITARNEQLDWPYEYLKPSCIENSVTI

[5] = target: T4, Polyunsaturated fatty acid lipoxygenase ALOX15 (Oryctolagus cuniculus) (UniProt P12530); test: Inhibition of LOX15 from rabbit reticulocytes at 10 uM by enzyme immuno assay; outline: as §1
T4 sequence (whole entry): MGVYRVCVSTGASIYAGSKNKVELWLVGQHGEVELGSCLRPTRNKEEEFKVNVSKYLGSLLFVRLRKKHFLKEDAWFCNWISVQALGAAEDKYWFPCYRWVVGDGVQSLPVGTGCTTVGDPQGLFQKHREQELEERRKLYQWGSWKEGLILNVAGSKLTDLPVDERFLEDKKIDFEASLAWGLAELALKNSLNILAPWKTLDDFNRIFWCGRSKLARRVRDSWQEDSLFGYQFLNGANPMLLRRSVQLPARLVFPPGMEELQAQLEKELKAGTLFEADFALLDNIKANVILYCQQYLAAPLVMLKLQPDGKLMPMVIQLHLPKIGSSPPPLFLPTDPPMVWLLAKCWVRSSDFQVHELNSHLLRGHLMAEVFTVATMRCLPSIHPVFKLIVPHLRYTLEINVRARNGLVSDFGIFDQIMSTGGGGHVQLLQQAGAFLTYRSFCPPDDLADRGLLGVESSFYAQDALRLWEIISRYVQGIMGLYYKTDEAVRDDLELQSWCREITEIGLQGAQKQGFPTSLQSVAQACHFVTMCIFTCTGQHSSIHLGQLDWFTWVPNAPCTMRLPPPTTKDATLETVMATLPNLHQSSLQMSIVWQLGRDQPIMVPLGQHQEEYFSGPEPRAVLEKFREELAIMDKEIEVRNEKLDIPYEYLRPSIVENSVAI

SMILES | IC50 [1] [µM] | Ratio IC50 [2] | inhibition [3] [%] | inhibition [4] [%] | inhibition [5] [%]
NS(=O)(=O)c1ccc(-n2nc(C(F)(F)F)cc2-c2c[nH]c3ccccc23)cc1 | > 100 | 0 | – | – | –
NS(=O)(=O)c1ccc(N2N=C(C(F)(F)F)CC2c2c[nH]c3ccccc23)cc1 (stereo in doubt; 5a) [listing 1 of 2 here] | – | > 72 | 41 | 5 | 31
NS(=O)(=O)c1ccc(N2N=C(C(F)(F)F)CC2c2c[nH]c3ccccc23)cc1 (stereo in doubt; 5a) [listing 2 of 2 here] | > 100 | – | – | – | –
COc1cccc2[nH]cc(C3CC(C(F)(F)F)=NN3c3ccc(S(N)(=O)=O)cc3)c12 (configuration not stated) | > 100 | 12 | – | – | –
NS(=O)(=O)c1ccc(N2N=C(C(F)(F)F)CC2c2c[nH]c3cc([N+](=O)[O-])ccc23)cc1 (configuration not stated) | > 100 | 0 | – | – | –
NS(=O)(=O)c1ccc(N2N=C(C(F)(F)F)CC2c2c[nH]c3c(Cl)cccc23)cc1 (single isomer, unassigned; enantiomer 2) [listing 1 of 2 here] | > 100 | – | – | – | –
Nc1cccc2[nH]cc(C3CC(C(F)(F)F)=NN3c3ccc(S(N)(=O)=O)cc3)c12 (configuration not stated) | > 100 | 0 | – | – | –
N#Cc1ccc2c(C3CC(C(F)(F)F)=NN3c3ccc(S(N)(=O)=O)cc3)c[nH]c2c1 (configuration not stated) | > 100 | 0 | – | – | –
NS(=O)(=O)c1ccc(N2N=C(C(F)(F)F)CC2c2c[nH]c3c([N+](=O)[O-])cccc23)cc1 (configuration not stated) | > 100 | 0 | – | – | –
NS(=O)(=O)c1ccc(N2N=C(C(F)(F)F)CC2c2c[nH]c3ccc(Cl)cc23)cc1 (configuration not stated) | > 100 | > 3 | – | – | –
NS(=O)(=O)c1ccc(N2N=C(C(F)(F)F)CC2c2c[nH]c3cc(Br)ccc23)cc1 (configuration not stated) | > 100 | > 23 | – | – | –
NS(=O)(=O)c1ccc(N2N=C(C(F)(F)F)CC2c2c[nH]c3c(Cl)cccc23)cc1 (stereo in doubt; 5f) [listing 1 of 2 here] | – | > 26 | 94 | 3 | 36
NS(=O)(=O)c1ccc(N2N=C(C(F)(F)F)CC2c2c[nH]c3c(Cl)cccc23)cc1 (single isomer, unassigned; enantiomer 2) [listing 2 of 2 here] | – | > 1 | – | – | –
NS(=O)(=O)c1ccc(N2N=C(C(F)(F)F)CC2c2c[nH]c3ccc(C(=O)O)cc23)cc1 (configuration not stated) | > 100 | 0 | – | – | –
NS(=O)(=O)c1ccc(N2N=C(C(F)(F)F)CC2c2c[nH]c3c(Cl)cccc23)cc1 (single isomer, unassigned; enantiomer 1) [listing 1 of 2 here] | > 100 | – | – | – | –
NS(=O)(=O)c1ccc(N2N=C(C(F)(F)F)CC2c2c[nH]c3ccc(F)cc23)cc1 (configuration not stated) | > 100 | > 8 | – | – | –

SMILES | IC50 [1] [µM] | Ratio IC50 [2] | inhibition [3] [%] | inhibition [4] [%] | inhibition [5] [%]
Cc1[nH]c2cc(Cl)ccc2c1C1CC(C(F)(F)F)=NN1c1ccc(S(N)(=O)=O)cc1 (configuration not stated) | > 100 | > 17 | – | – | –
NS(=O)(=O)c1ccc(N2N=C(C(F)(F)F)CC2c2c[nH]c3c(Cl)cccc23)cc1 (single isomer, unassigned; enantiomer 1) [listing 2 of 2 here] | – | > 345 | – | – | –
NS(=O)(=O)c1ccc(N2N=C(C(F)(F)F)CC2c2c[nH]c3cc(F)ccc23)cc1 (configuration not stated) | > 100 | 0 | – | – | –
Nc1cccc2c(C3CC(C(F)(F)F)=NN3c3ccc(S(N)(=O)=O)cc3)c[nH]c12 (configuration not stated) | > 100 | > 42 | – | – | –
NS(=O)(=O)c1ccc(N2N=C(C(F)(F)F)CC2c2c[nH]c3ccccc23)cc1 (single isomer, unassigned; enantiomer 1) [listing 1 of 2 here] | > 100 | – | – | – | –
NS(=O)(=O)c1ccc(N2N=C(C(F)(F)F)CC2c2c[nH]c3ccccc23)cc1 (single isomer, unassigned; enantiomer 2) [listing 1 of 2 here] | > 100 | – | – | – | –
Nc1ccc2[nH]cc(C3CC(C(F)(F)F)=NN3c3ccc(S(N)(=O)=O)cc3)c2c1 (configuration not stated) | > 100 | > 118 | – | – | –
CS(=O)(=O)c1ccc(C2=C(c3ccccc3)C(=O)OC2)cc1 | – | – | 11 | -2 | 6
N#Cc1ccc2[nH]cc(C3CC(C(F)(F)F)=NN3c3ccc(S(N)(=O)=O)cc3)c2c1 (configuration not stated) | > 100 | 0 | – | – | –
NS(=O)(=O)c1ccc(N2N=C(C(F)(F)F)CC2c2c[nH]c3ccc([N+](=O)[O-])cc23)cc1 (configuration not stated) | > 100 | 2 | – | – | –
Nc1ccc2c(C3CC(C(F)(F)F)=NN3c3ccc(S(N)(=O)=O)cc3)c[nH]c2c1 (configuration not stated) | > 100 | 14 | – | – | –
NS(=O)(=O)c1ccc(N2N=C(C(F)(F)F)CC2c2c[nH]c3cc(Cl)ccc23)cc1 (configuration not stated) | > 100 | 0 | 51 | -2 | 36
NS(=O)(=O)c1ccc(N2N=C(C(F)(F)F)CC2c2c[nH]c3ccccc23)cc1 (single isomer, unassigned; enantiomer 1) [listing 2 of 2 here] | – | > 119 | – | – | –
NS(=O)(=O)c1ccc(N2N=C(C(F)(F)F)CC2c2c[nH]c3c(Cl)cccc23)cc1 (stereo in doubt; 5f) [listing 2 of 2 here] | > 100 | – | – | – | –
NS(=O)(=O)c1ccc(N2N=C(C(F)(F)F)CC2c2c[nH]c3ccccc23)cc1 (single isomer, unassigned; enantiomer 2) [listing 2 of 2 here] | – | > 8 | – | – | –
Cc1ccc(-c2cc(C(F)(F)F)nn2-c2ccc(S(N)(=O)=O)cc2)cc1 | – | – | – | 7 | 22
